NR2F2 inh: NR2F2 (human) inhibition, primary screen; P24468; HEK293T NGFI-A luciferase reporter, luminescence; inhibition, % at 8.6 µM; 370,000 compounds, 0.7% hits; AID 686940;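 active = inhibition above a per-plate cutoff, mean inhibition of test wells between control levels plus 3 SD, cut at about 38% in these data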;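 note: cells cotransfected with COUP-TFII expression vector driving the NGFI-A reporter; 0% = median of COUP-TF2 test wells and 100% = reporter-only cells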
NR2E3 ag-1: activates human NR2E3 receptor. Q9Y5X4. CHO-S Gal4-NCOR/VP16-NR2E3 two-hybrid, luciferase. inhibition of corepressor binding, % at 3.98 µM. 360,000 compounds, 0.35% hits. AID 602229;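 active = inhibition above the mean of all tested compounds plus 3 SD, cut at about 70% in these data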;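 note: 0% = DMSO with NR2E3 transfected cells and 100% = cells lacking NR2E3 construct; higher means lower luciferase signal from less NR2E3 corepressor binding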
NR2E3 ag-2: activates human photoreceptor nuclear receptor NR2E3; GST-NR2E3/biotin-RetCOR TR-FRET, 1536-well; inhibition of corepressor binding, % at 4.78 µM; 320,000 compounds, 0.12% hits; AID 2300;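 active = percent inhibition above the cutoff of mean plus 3 SD of all tested compounds, set per screening campaign, cut at about 20% in these data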;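 note: 0% = DMSO wells and 100% = biotin wells as full block of FRET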
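Format: 1536-well format; test system: GST-NR2E3 and biotin-RetCOR proteins; read-out basis: percent inhibition of TR-FRET ratio; timing: 5 h incubation at 4 °C; detection: time-resolved FRET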
GalR3 antagonist: human GalR3 antagonism. AID 651719. HEK293 GalR3-CNG cAMP membrane potential fluorescence; galR3 body fused to GalR1 C-terminus. O60755. inhibition, % at 3 µM. 360,000 compounds, 0.44% hits;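 active = inhibition above the screen-wide average plus 3 SD, cut at about 13% in these data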;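 note: forskolin and galanin both at EC90 stimulate the cells; cAMP rise reported by CNG channel membrane potential dye signal; 0% = forskolin plus galanin with DMSO and 100% = forskolin alone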
Target sequence (O60755 1-299 limits assumed): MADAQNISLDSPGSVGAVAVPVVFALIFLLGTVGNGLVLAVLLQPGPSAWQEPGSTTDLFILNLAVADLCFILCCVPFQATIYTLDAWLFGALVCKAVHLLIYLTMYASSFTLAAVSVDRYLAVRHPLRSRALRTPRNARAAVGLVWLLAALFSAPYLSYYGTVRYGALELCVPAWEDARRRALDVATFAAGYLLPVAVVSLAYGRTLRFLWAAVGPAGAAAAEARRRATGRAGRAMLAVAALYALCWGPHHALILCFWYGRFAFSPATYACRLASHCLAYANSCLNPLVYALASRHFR
SMARCA2 act: activators of SMARCA2 function; activation, % at 9.1 µM; 370,000 compounds, 1% hits; MG213 cells, MMTV-luciferase reporter, dexamethasone, overnight; in the data active = activation above about 7.8%;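 note: 0% = vehicle wells and 100% = reference activator wells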
SMARCA2 act conf: SMARCA2 activation, confirmation screen; shares compounds with SMARCA2 act; 3,500 compounds, 30% hits; MG213 cells, MMTV-luciferase with dexamethasone, luminescence, overnight; MG213 cells expressing E1A, Rb sequestered; DMSO wells 0%, reference activator 100%; activation, % at 9.1 µM;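 active = activation above its plate's cutoff, the mean activation of tested wells plus 3 SD, cut at about 7.9% in these data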
GAL4-VP16 Luc: activates GAL4-VP16 luciferase, flagging SMARCA2 activator hits. AID 686939. activation, % at 9.1 µM. 3,500 compounds, 41% hits. HEK293 GAL4-VP16 pG5luc reporter, luciferase luminescence; scaled: DMSO wells 0%, SAHA wells 100%. shares compounds with SMARCA2 act;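 active = activation above the solvent-only control well mean plus 3 SD, averaged across control plates, cut at about 5.2% in these data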
* marks the source's active call; other numbers are inactive results; · = no result given. Only some compounds are listed: those with a hit (about 2.2% of all), similar ones and a draw of the others.

SMILES	NR2F2 inh	NR2E3 ag-1	NR2E3 ag-2	GalR3 antagonist	SMARCA2 act	SMARCA2 act conf	GAL4-VP16 Luc
COC(=O)[C@]12C[C@H](CC(=O)NCC34CC5CC(CC(C5)C3)C4)C(=O)N(Cc3cccc4ccccc34)C1=C[C@H](C(C)(C)C)O[C@@H]2C	16	·	·	·	-2	·	·
Cc1ccc2cc3cc(C(=O)NCCC(C)C)oc3nc2c1	13	-8	-1	-3	0	·	·
COc1ccc(CNC(=O)C2CC(c3ccccc3[N+](=O)[O-])=NO2)cc1 (stereo not drawn)	-21	-1	3	-3	2	·	·
COc1cc(/C=N/NS(=O)(=O)c2ccc(C)cc2)ccc1OCc1cccc(C(=O)O)c1	-38	-206	0	-2	9.5*	6	19*
CS(=O)(=O)c1ccccc1C(=O)Nc1ccccc1Cc1ccccc1	23	-23	-1	2	2	·	·
CC(=O)N1c2ccc(S(=O)(=O)N3CCC(C(=O)Nc4cccc(C)c4)CC3)cc2CC1C (stereo not drawn)	-1	33	-2	-5	-2	·	·
Cc1cc(NC(=O)/C=C\C(=O)O)c([N+](=O)[O-])cc1C	-11	-15	0	-4	-5	·	·
Cc1ccc(COc2ccc(/C=N/NC(=O)c3ccc(CN4CCOCC4)cc3)cc2)cc1	15	-89	2	-4	-4	·	·
COc1ccc(C=Nn2c(-c3n[nH]c4c3CCC4)n[nH]c2=S)cc1OCc1ccccc1	16	·	·	·	-2	·	·
Cc1ccc(NC(=O)CSc2nccn2Cc2ccco2)c(C)c1	-44	-132	0	-2	11*	9.9*	6.5*
Cc1cc(NC(=O)c2ccco2)ncc1NC(=O)Cc1ccccc1	-37	-80	-1	-3	11*	12*	3
O=S1(=O)c2ccc(Br)cc2OC[C@@H](Cc2ccccc2)N1Cc1cn(CC2CCCCC2)nn1	-3	·	·	·	-1	·	·
CCOc1ccc(C(=O)/C=C/Nc2ccc(S(=O)(=O)N=C(N)N)cc2)cc1	-20	-47	4	-3	8.1*	-1	1
O=Cc1ccc(OCc2ccc3ccccc3c2)cc1	-23	-70	2	-11	8.2*	5	6.1*
N#C/C(=C/c1ccco1)c1nc2ccccc2s1	-51	-117	0	-11	18*	9.3*	14*
S=C1c2ccccc2CN1c1ccccc1	-30	-38	4	-2	10*	4	3
CCN1CCCCC(NC(=O)Cc2ccccc2)C1=O (stereo not drawn)	-5	·	·	·	-2	·	·
CCn1cc(C(=O)N2CCN(Cc3ccc(C)cc3)CC2)c(=O)c2ccc(C)nc21	26	·	·	·	2	·	·
O=C(NC1CCCCN(Cc2ccc(Cl)cc2)C1=O)c1ccc(F)c(F)c1 (stereo not drawn)	-9	·	·	·	-3	·	·
Cc1cc(-n2c(C)cc(C(=O)COc3cccnc3[N+](=O)[O-])c2C)no1	-14	-12	·	0	1	·	·
O=C(Nc1ccc(Br)cn1)c1ccc2ccccc2c1	-15	-91	1	-7	9.3*	12*	14*
Cc1ccc(-c2ccc(CCC(=O)O)n2NC(N)=S)cc1	-8	3	-2	-2	8.4*	-1	1
O=C(/C=C/c1ccccc1Cl)Nc1ccc(-c2nnc3n2CCCCC3)cc1	-12	-2	-3	-10	10*	-4	-1
O=C(Nc1ccccn1)C(=O)N1CCCCC1	-11	-34	-6	-5	8.2*	4	2
CC(C)c1ccc(C(=O)CN2C(=O)NC3(CCc4ccccc43)C2=O)cc1 (stereo not drawn)	-19	-20	·	-6	11*	3	0
Cc1ccc(CNC(=O)O[C@H]2CC[C@@]34CCCN3C(=O)CCC[C@H]4[C@H]2C)cc1	-3	·	·	·	·	·	·
Nc1ccc(C(=O)NN2C(=O)[C@H](Cl)C2c2ccc(Cl)cc2)cc1 (stereo partly drawn)	-17	14	·	-2	8.3*	-15	1
COc1ccc(-c2cc(C#N)nc(Cl)n2)cc1	0	-10	-2	-3	21*	41*	2
Cc1ccc(S(=O)(=O)N(C)[C@H]2C[C@H]3c4cc(-c5ccccc5C)ccc4CCN3C[C@H]2[C@H](C)O)cc1	3	·	·	·	-2	·	·

Bioassay records: PubChem BioAssay, The Scripps Research Institute Molecular Screening Center
